Source: PubChem BioAssay (several laboratories)
Xi reactivation = X-chromosome reactivation activator. activation, % at 7.58 µM. 360,000 tested, 0.055% active. XiGFP mouse fibroblasts, % GFP-positive cells imaging, 3 d; cells co-treated with 5-aza-dC sensitizer; scaled so ellipticine positive control = 100%. AID 743238;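 active = mean normalized replicate activation at least 10% and every replicate at or above 10%; inconclusive = only one of the two criteria met; inactive = mean below 10% and not all replicates reach 10%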
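System: 68-5-11 XiGFP fibroblast line; Timing: 3 days compound exposure; Compound dosing: one concentration, pinned; Benchmarks: positive control ellipticine, 6 µM final; Buffer or medium: DMEM containing 5-aza-dC.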
SR-BI HDL uptake = mouse SR-BI HDL lipid transfer inhibition | 320,000 tested, 0.96% active | Q61009 | ldlA[mSR-BI] CHO cells, DiI-HDL uptake fluorescence, 3 h | inhibition, % at 12.5 µM | AID 488896;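 active = mean replicate inhibition of at least 70% and a set share of replicates each scoring 70 or more; inconclusive = meets just one of the two criteria; inactive = fails both criteria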
SR-BI uptake up = activators of SR-BI mediated HDL lipid uptake | CHO ldlA[mSR-BI] cells, DiI-HDL uptake fluorescence, 3 h; 100 = double the neutral-control signal | activation, % at 12.5 µM | 320,000 tested, 0.096% active;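 active = mean replicate activation of at least 60% and every replicate at or above 60%; inconclusive = mean or all-replicate condition met, but not both; inactive = mean below 60% and not all replicates reaching 60%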
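system = CHO ldlA[mSR-BI] cells, LDL receptor-null, SR-BI overexpressing | medium = Ham's F12 with 0.5% BSA, HEPES 25 mM, pH 7.4 | probe or stimulus = DiI-HDL 10 µg/mL | compound dosing = single-point compound dose | incubation = compound exposure 3 h, 37 °C | technique = DiI fluorescence, bottom read | read-out = cell-associated DiI fluorescence as measure of HDL uptake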
sPLA2-III inh = Blocks human group III sPLA2 activity. Q9NZ20. QFRET BODIPY PC-A2 liposome hydrolysis, fluorescence. inhibition, % at 12.2 µM. 370,000 tested, 0.56% active;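 active = inhibition above mean plus 3 SD of compounds lying within the high and low control bounds, cut at about 19% in these data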
Target sequence (Q9NZ20 whole entry, looked up): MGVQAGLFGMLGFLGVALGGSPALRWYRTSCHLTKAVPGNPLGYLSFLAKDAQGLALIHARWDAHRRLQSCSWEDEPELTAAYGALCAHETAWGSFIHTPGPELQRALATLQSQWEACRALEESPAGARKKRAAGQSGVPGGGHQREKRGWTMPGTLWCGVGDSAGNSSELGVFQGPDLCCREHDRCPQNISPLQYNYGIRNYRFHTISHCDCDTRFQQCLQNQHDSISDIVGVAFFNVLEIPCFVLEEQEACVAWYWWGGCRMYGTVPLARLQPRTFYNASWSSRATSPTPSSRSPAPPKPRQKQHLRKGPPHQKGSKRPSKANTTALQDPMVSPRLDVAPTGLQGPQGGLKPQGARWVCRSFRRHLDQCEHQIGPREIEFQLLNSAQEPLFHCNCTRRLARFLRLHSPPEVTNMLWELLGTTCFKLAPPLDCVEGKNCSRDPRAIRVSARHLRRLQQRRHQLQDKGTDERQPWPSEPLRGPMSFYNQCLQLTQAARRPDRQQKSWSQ
ARNT TACC3 PPI = disruptors of human ARNT/TACC3 interaction; Q9Y6A5; AlphaScreen His-ARNT PAS-B/GST-TACC3 binding, luminescence; TACC3 fragment carries E629A point mutation; inhibition, % at 9.99 µM; 390,000 tested, 0.66% active; AID 623870;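 active = mean inhibition of replicates at least 50% and at least half of replicates each reaching 50%; inconclusive = half or more replicates reach 50% but mean below 50%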
NSD2 HMT inh = blocks human histone methyltransferase NSD2 | inhibition, % at 12.5 µM | 310,000 tested, 0.54% active | AID 743445 | NSD2 peptide methylation, AlphaScreen, 120 min | O96028; in the data active = inhibition above about 50%
DiI quencher = DiI fluorescence quenching in cell-free counter-screen; AC50, µM (highest dose often 35 µM); AID 540326; cell-free DiI-HDL fluorescence quenching, 30 min; shares compounds with SR-BI HDL uptake; 470 tested, 20% active;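 active = quenching, a falling signal, with AC50 below a set limit tied to the top valid dose, actives reach about 32 µM in these data; inconclusive = no clear call, values can overlap the other calls; inactive = rising signal, and the rest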
Hits are given with their value; i = inactive; ? = inconclusive; nt = no result shown. Hits are enriched below; roughly 2% of the tested compounds scored in any of these assays.

SMILES	Xi reactivation	SR-BI HDL uptake	SR-BI uptake up	sPLA2-III inh	ARNT TACC3 PPI	NSD2 HMT inh	DiI quencher
CC(=O)Oc1ccc(C(=O)Cc2ccc3ccccc3n2)c(O)c1C	i	?	i	i	i	i	i
COc1ccc(NC(=O)CN(C)C(=O)c2cc(S(=O)(=O)N3CCCCCC3)ccc2OC)cc1	i	i	i	i	i	i	nt
Nc1nc(N)nc(-c2ccccc2O)n1	nt	i	i	i	i	i	nt
Cc1sc(NC(=O)CN2CCOCC2)nc1-c1ccc2c(c1)CCN2S(=O)(=O)c1ccccc1	nt	?	i	i	i	i	i
c1ccc(CCNc2nc(-c3ccncc3)nc3ccccc23)cc1	i	?	i	i	i	i	i
c1ccc(-c2nc3ccccc3nc2-c2ccccn2)nc1	nt	i	i	i	i	i	nt
COc1cc(OC)cc(-c2c(-c3ccc(F)cc3)c3cc(-c4ccc(OC)nc4)ccc3n2C)c1	i	i	i	i	i	nt	nt
Cc1c(C(=O)N/N=C/c2c(O)ccc3ccccc23)nnn1-c1nonc1N	i	i	i	i	i	i	nt
COc1ccc(N2CC(C(=O)NCCc3ccc(Cl)cc3)CC2=O)c(OC)c1 (configuration not stated)	i	79.2	i	i	i	i	i
CC(OC(=O)c1cccc(NS(C)(=O)=O)c1)C(=O)Nc1ccc(N2CCOCC2)cc1 (configuration not stated)	nt	78.4	i	i	i	i	i
N#Cc1ccc(C(=O)N2CCC3CC2c2cc(-c4ccc(F)cc4)ccc23)cc1 (configuration not stated)	i	i	i	i	i	nt	i
CNC(=O)c1ccc(Nc2nnc(-c3ccc(O)cc3)c3ccccc23)cc1	i	99	i	i	i	i	i
COc1ccc(NC(=O)c2c(Nc3ccccc3)sc(C(=O)c3ccc(F)cc3)c2N)cc1	nt	122	i	i	i	i	0.18µM
O=C(Nc1ccc2c(c1)[C@H]1C[C@H](CC(=O)N3CCCCC3)O[C@H](CO)[C@H]1O2)NC1CCCCC1	i	nt	nt	nt	nt	nt	nt
Cc1cc(SC(C)C(=O)Nc2ncc(Cl)cc2Cl)nc2ccccc12 (configuration not stated)	i	72.5	i	i	i	i	i
O=C1CSC(=S)N1N=Cc1cccc(OCc2ccccc2)c1	i	nt	nt	i	nt	i	nt
N#CCCNc1ccc(OCCC#N)cc1	nt	i	i	i	i	i	nt
Cc1nc(NC(=O)CC(C)C)sc1-c1csc(Nc2ccc(Cl)cc2Cl)n1	i	i	i	i	i	nt	nt
CCOC(=O)c1c(C)n(-c2ccc(C)cc2)c2c(CC(C)=O)c(Br)c(OC)c(O)c12	nt	72.9	i	i	i	i	i
COc1ccc(N2CC(C(=O)NCCC3=CCCCC3)CC2=O)c(OC)c1 (configuration not stated)	i	78.0	i	i	i	i	i
COc1ccccc1NC(=O)CN1CCN(CC(=O)Nc2ccc(C)c(F)c2)CC1	i	104	i	i	i	i	i
O=C(C[C@H]1C/C=C\CCC(=O)OC[C@H]2CCCN2C1=O)NCCO	i	i	i	i	i	nt	i
O=C(Nc1nc(NC(=O)c2ccco2)n(-c2ccccc2)n1)c1ccccc1	nt	122	i	i	56	i	2µM
Brc1ccc2c(c1)OCCOCCOc1cc(Br)ccc1OCCOCCOCCO2	nt	i	i	nt	i	nt	nt
O=C(NCN1C(=O)C2C3C=CC(C3)C2C1=O)OC1CCCCC1 (configuration not stated)	nt	83	i	i	i	i	i
SMILES	Xi reactivation	SR-BI HDL uptake	SR-BI uptake up	sPLA2-III inh	ARNT TACC3 PPI	NSD2 HMT inh	DiI quencher
Cc1ccc(NC(=O)c2cc(-c3ccco3)nc3ccccc23)cc1S(=O)(=O)N1CCOCC1	i	102.1	i	i	i	i	i
CN(CCOc1ccc(Cl)cc1)C(=O)c1ccccc1SCC(=O)N1CCCC1	i	i	i	i	i	i	nt
O=C(NC1CC1)c1ccc(CN(c2ccccc2)S(=O)(=O)c2ccccc2)cc1	i	?	i	i	i	i	i
Cc1ccc(C)c(N2CCN(CCCNC(=O)Cn3c(=O)c4cccn4c4cccnc43)CC2)c1	i	?	i	i	i	i	i
CCOc1ccccc1C=NNC(=O)C(=O)NN=Cc1ccccc1OCC	i	i	i	i	i	i	nt
CCCCC(=O)Nc1cccc(NC(=O)c2ccccc2Br)c1	nt	73.7	i	i	i	i	i
O=C(CN1CCN(CC(=O)Nc2ccc3c(c2)OC2(CCCCC2)O3)CC1)Nc1cccc(F)c1	i	i	i	i	nt	i	i
O=C(N/N=C/c1c(O)ccc2ccccc12)Nc1ccccc1	i	nt	nt	i	nt	i	nt
COc1ccc(NC(=O)c2cc(C)nc3ccccc23)cc1S(=O)(=O)N1CCOCC1	i	i	i	i	i	i	nt
O=C(Nc1cccc(-c2csc(Nc3ccc(Cl)cc3)n2)c1)c1cccc(C(F)(F)F)c1	i	109.8	i	i	nt	nt	2.1µM
COc1cccc(S(=O)(=O)Nc2ccc3c(c2)C(=O)N(C)C[C@@H](OC)[C@@H](C)CN(Cc2ccccc2F)[C@@H](C)CO3)c1	i	nt	nt	nt	i	nt	nt
Cc1ccccc1C(=O)N1CCc2cc(-c3nc(NC(=O)Cc4ccc5c(c4)OCO5)sc3C)ccc21	nt	i	i	nt	i	i	i
O=C(CN1CCOCC1)Nc1nc(-c2ccc3c(c2)CCN3S(=O)(=O)c2ccccc2)cs1	nt	i	i	i	nt	i	i
CNC[C@@H]1Oc2ccc(NC(=O)Nc3ccc(C(F)(F)F)cc3)cc2CC(=O)N([C@@H](C)CO)C[C@@H]1C	i	nt	nt	nt	i	nt	nt
Cc1ccccc1C(=O)N1CCC1(C)C(=O)NC(C)C (configuration not stated)	i	nt	nt	i	nt	i	nt
CC(=O)Nc1cccc(Oc2nc(-c3ccccn3)nc3ccccc23)c1	i	i	i	i	48	i	nt
COc1ccc(S(=O)(=O)N2CCN(CC(=O)Nc3cc(Cl)ccc3Cl)CC2)cc1	i	i	i	i	i	i	nt
CCn1c(NCCCO)nc2c(c1=O)C(C)(CC)Cc1ccccc1-2 (configuration not stated)	i	i	i	i	i	i	nt
CN(C)Cc1ccccc1Sc1ccccc1Br	nt	i	i	i	i	i	nt
COc1ccc(-c2csc(NC(=O)CSc3nnc(Nc4ccccc4C)s3)n2)cc1	i	i	i	i	i	i	nt
